# Results from ChEMBL document CHEMBL1121608, “Modification of the 5' position of purine nucleosides. 2. Synthesis and some cardiovascular properties of adenosine-5'-(N-substituted)carboxamides” (J Med Chem, 1980).
# How the values were obtained:
# [1] = Lethal dose in mice after peroral administration; type: toxicity, organism-based; settings: mouse, in vivo, po
# In short: (§1)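 Male and female mice, three per dose group, were given the compound by the stated route in increments of 0.5 log doses. The LD50 was estimated as an approximate value.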
# Canis familiaris [2] = assay: Total time in minutes elapsed from the initiation of the change until return to the pretest value of oxygen partial pressure in coronary sinus of anesthetized dog at intravenous dosage of 1 mg/kg; type: functional, Canis lupus familiaris
# In short: (§2)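 Open-chest anesthetized dogs given compound by intravenous injection. Coronary sinus PO2 was monitored, and duration was the total time in minutes from the onset of the change until return to the pretest value.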
# Canis familiaris [3] = assay: Total time in minutes elapsed from the initiation of the change until return to the pretest value of heart rate in coronary sinus of anesthetized dog at intravenous dosage of 1 mg/kg; type: functional, Canis lupus familiaris
# Canis familiaris [4] = assay: Total time in minutes elapsed from the initiation of the change until return to the pretest value of blood pressure in coronary sinus of anesthetized dog at intravenous dosage of 1 mg/kg; type: functional, Canis lupus familiaris
# [5] = Lethal dose in mice after intraperitoneal administration; type: toxicity, organism-based; settings: mouse, in vivo, ip; in short: as §1
# Canis familiaris [6] = assay: Tested for percent increase in coronary sinus partial pressure of oxygen (PO2) in open chest anesthetized dog at intravenous dosage of 1.00 mg/kg; type: functional, Canis lupus familiaris
# Canis familiaris [7] = assay: Tested for the percent increase in aortic blood pressure (BP) in open chest anesthetized dog at intravenous dosage of 1.00 mg/kg; type: functional, Canis lupus familiaris, Artery
# In short: (§3)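 Open-chest anesthetized dogs, compound given iv at the stated dose. Aortic blood pressure is reported as the change from the control (pre-dose) value. Other set-up follows the group's earlier cardiovascular protocol.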
# Canis familiaris [8] = assay: Total time in minutes elapsed from the initiation of the change until return to the pretest value of blood pressure in coronary sinus of anesthetized dog at intravenous dosage of 0.01 mg/kg; type: functional, Canis lupus familiaris
# Canis familiaris [9] = assay: Total time in minutes elapsed from the initiation of the change until return to the pretest value of oxygen partial pressure in coronary sinus of anesthetized dog at intravenous dosage of 0.01 mg/kg; type: functional, Canis lupus familiaris
# Canis familiaris [10] = assay: Tested for percent increase in coronary sinus partial pressure of oxygen (PO2) in open chest anesthetized dog at intravenous dosage of 0.01 mg/kg; type: functional, Canis lupus familiaris
# Canis familiaris [11] = assay: Total time in minutes elapsed from the initiation of the change until return to the pretest value of heart rate in coronary sinus of anesthetized dog at intravenous dosage of 0.01 mg/kg; type: functional, Canis lupus familiaris
# Canis familiaris [12] = assay: Total time in minutes elapsed from the initiation of the change until return to the pretest value of heart rate in coronary sinus of anesthetized dog at intravenous dosage of 10 mg/kg; type: functional, Canis lupus familiaris
# Canis familiaris [13] = assay: Total time in minutes elapsed from the initiation of the change until return to the pretest value of oxygen partial pressure in coronary sinus of anesthetized dog at intravenous dosage of 10 mg/kg; type: functional, Canis lupus familiaris; in short: as §2
# Canis familiaris [14] = assay: Tested for the percent increase in aortic blood pressure (BP) in open chest anesthetized dog at intravenous dosage of 10.00 mg/kg; type: functional, Canis lupus familiaris, Artery; in short: as §3
# Canis familiaris [15] = assay: Tested for percent increase in coronary sinus partial pressure of oxygen (PO2) in open chest anesthetized dog at intravenous dosage of 10.00 mg/kg; type: functional, Canis lupus familiaris
# Canis familiaris [16] = assay: Total time in minutes elapsed from the initiation of the change until return to the pretest value of blood pressure in coronary sinus of anesthetized dog at intravenous dosage of 10 mg/kg; type: functional, Canis lupus familiaris
# Canis familiaris [17] = assay: Tested for the percent increase in aortic blood pressure (BP) in open chest anesthetized dog at intravenous dosage of 0.01 mg/kg; type: functional, Canis lupus familiaris, Artery; in short: as §3
structure (smiles),measurement,setting,value
Cc1cccc(OCC(O)CNC(=O)[C@H]2OC(n3cnc4c(N)ncnc43)[C@H](O)[C@@H]2O)c1 (stereo partly drawn),LD50,[1],> 300 mg/kg
same,Duration,Canis familiaris [2],7 min
same,Duration,Canis familiaris [3],1 min
same,Duration,Canis familiaris [4],30 min
same,LD50,[5],> 300 mg/kg
same,PO2,Canis familiaris [6],42%
same,BP,Canis familiaris [7],3%
Nc1ncnc2c1ncn2[C@@H]1O[C@H](C(=O)NC2CCC2)[C@@H](O)[C@H]1O,LD50,[1],5 mg/kg
same,Duration,Canis familiaris [8],90 min
same,Duration,Canis familiaris [9],90 min
same,LD50,[5],2 mg/kg
same,PO2,Canis familiaris [10],79%
same,Duration,Canis familiaris [11],48 min
CN(C)CCNC(=O)[C@H]1OC(n2cnc3c(N)ncnc32)[C@H](O)[C@@H]1O (stereo partly drawn),LD50,[1],500 mg/kg
same,Duration,Canis familiaris [12],15 min
same,Duration,Canis familiaris [13],2 min
same,BP,Canis familiaris [14],5%
same,LD50,[5],20 mg/kg
same,PO2,Canis familiaris [15],13%
same,Duration,Canis familiaris [16],15 min
CCNC(=O)[C@H]1O[C@@H](n2cnc3c(N)ncnc32)[C@@H](OC(C)=O)C1OC(C)=O (stereo partly drawn),LD50,[1],2 mg/kg
same,Duration,Canis familiaris [8],70 min
same,Duration,Canis familiaris [9],120 min
same,BP,Canis familiaris [17],12%
same,LD50,[5],2 mg/kg
same,PO2,Canis familiaris [10],52%
same,Duration,Canis familiaris [11],120 min
Cc1cccc(C)c1NC(=O)[C@H]1OC(n2cnc3c(N)ncnc32)[C@H](O)[C@@H]1O (stereo partly drawn),LD50,[1],> 1000 mg/kg
same,Duration,Canis familiaris [12],5 min
same,Duration,Canis familiaris [13],30 min
same,BP,Canis familiaris [14],13%
same,LD50,[5],> 1000 mg/kg
same,PO2,Canis familiaris [15],15%
same,Duration,Canis familiaris [16],30 min
CCC(=O)c1ccccc1NC(=O)[C@H]1OC(n2cnc3c(N)ncnc32)[C@H](O)[C@@H]1O (stereo partly drawn),LD50,[1],> 1000 mg/kg
same,Duration,Canis familiaris [12],40 min
same,Duration,Canis familiaris [13],16 min
same,BP,Canis familiaris [14],5%
same,LD50,[5],> 1000 mg/kg
same,PO2,Canis familiaris [15],39%
same,Duration,Canis familiaris [16],40 min
Nc1ncnc2c1ncn2C1O[C@H](C(=O)N2CCCCC2)[C@@H](O)[C@H]1O (stereo partly drawn),LD50,[1],> 1000 mg/kg
same,Duration,Canis familiaris [12],30 min
same,Duration,Canis familiaris [13],8 min
same,BP,Canis familiaris [14],7%
same,LD50,[5],> 1000 mg/kg
same,PO2,Canis familiaris [15],52%
same,Duration,Canis familiaris [16],20 min
C=CCNC(=O)[C@H]1O[C@@H](n2cnc3c(N)ncnc32)[C@H]2OC(C)(C)OC12 (stereo partly drawn),LD50,[1],> 1000 mg/kg
same,Duration,Canis familiaris [2],0 min
same,Duration,Canis familiaris [3],5 min
same,Duration,Canis familiaris [4],30 min
same,LD50,[5],> 1000 mg/kg
same,PO2,Canis familiaris [6],0%
same,BP,Canis familiaris [7],14%
C=CCN(CC=C)C(=O)[C@H]1OC(n2cnc3c(N)ncnc32)[C@H](O)[C@@H]1O (stereo partly drawn),LD50,[1],> 300 mg/kg
same,Duration,Canis familiaris [2],40 min
same,Duration,Canis familiaris [3],0 min
same,Duration,Canis familiaris [4],0 min
same,LD50,[5],> 300 mg/kg
same,PO2,Canis familiaris [6],66%
same,BP,Canis familiaris [7],0%
Nc1ncnc2c1ncn2C1O[C@H](C(=O)NCc2ccco2)[C@@H](O)[C@H]1O (stereo partly drawn),Duration,Canis familiaris [2],20 min
same,Duration,Canis familiaris [3],20 min
same,Duration,Canis familiaris [4],20 min
same,PO2,Canis familiaris [6],22%
same,BP,Canis familiaris [7],1%
CCCCCCNC(=O)[C@H]1OC(n2cnc3c(N)ncnc32)[C@H](O)[C@@H]1O (stereo partly drawn),LD50,[1],500 mg/kg
same,Duration,Canis familiaris [2],40 min
same,Duration,Canis familiaris [3],6 min
same,Duration,Canis familiaris [4],0 min
same,LD50,[5],200 mg/kg
same,PO2,Canis familiaris [6],100%
same,BP,Canis familiaris [7],0%
CC1(C)OC2[C@@H](C(=O)NC3CC3)O[C@@H](n3cnc4c(N)ncnc43)[C@H]2O1 (stereo partly drawn),LD50,[1],> 300 mg/kg
same,Duration,Canis familiaris [12],1 min
same,Duration,Canis familiaris [13],60 min
same,BP,Canis familiaris [14],26%
same,LD50,[5],> 300 mg/kg
same,PO2,Canis familiaris [15],9%
same,Duration,Canis familiaris [16],1 min
CCNC(=O)[C@H]1O[C@@H](n2cnc3c(N)ncnc32)[C@H](O)[C@@H]1O [NECA],LD50,[1],5 mg/kg
same,Duration,Canis familiaris [8],120 min
same,Duration,Canis familiaris [9],345 min
same,LD50,[5],0.5 mg/kg
same,PO2,Canis familiaris [10],250%
same,Duration,Canis familiaris [11],345 min
CC(=O)OC1[C@@H](C(=O)NC2CC2)O[C@@H](n2cnc3c(N)ncnc32)[C@H]1OC(C)=O (stereo partly drawn),LD50,[1],20 mg/kg
same,Duration,Canis familiaris [8],270 min
same,Duration,Canis familiaris [9],270 min
same,BP,Canis familiaris [17],31%
same,LD50,[5],5 mg/kg
same,PO2,Canis familiaris [10],67%
same,Duration,Canis familiaris [11],270 min
CC(C)NC(=O)[C@H]1OC(n2cnc3c(N)ncnc32)[C@H](O)[C@@H]1O (stereo partly drawn),LD50,[1],5 mg/kg
same,Duration,Canis familiaris [8],70 min
same,Duration,Canis familiaris [9],240 min
same,LD50,[5],5 mg/kg
same,PO2,Canis familiaris [10],43%
same,Duration,Canis familiaris [11],240 min
Nc1ncnc2c1ncn2C1O[C@H](C(=O)N2CCOCC2)[C@@H](O)[C@H]1O (stereo partly drawn),LD50,[1],> 300 mg/kg
same,Duration,Canis familiaris [12],0 min
same,Duration,Canis familiaris [13],0 min
same,BP,Canis familiaris [14],0%
same,LD50,[5],> 300 mg/kg
same,PO2,Canis familiaris [15],0%
same,Duration,Canis familiaris [16],0 min
CCOC(=O)CNC(=O)[C@H]1OC(n2cnc3c(N)ncnc32)[C@H](O)[C@@H]1O (stereo partly drawn),LD50,[1],> 300 mg/kg
same,Duration,Canis familiaris [12],11 min
same,Duration,Canis familiaris [13],30 min
same,BP,Canis familiaris [14],6%
same,LD50,[5],> 300 mg/kg
same,PO2,Canis familiaris [15],9%
same,Duration,Canis familiaris [16],30 min
Nc1ncnc2c1ncn2C1O[C@H](C(=O)Nc2ccc(F)cc2)[C@@H](O)[C@H]1O (stereo partly drawn),LD50,[1],> 1000 mg/kg
same,Duration,Canis familiaris [12],0 min
same,Duration,Canis familiaris [13],20 min
same,BP,Canis familiaris [14],0%
same,LD50,[5],500 mg/kg
same,PO2,Canis familiaris [15],30%
same,Duration,Canis familiaris [16],0 min
Nc1ncnc2c1ncn2C1O[C@H](C(=O)Nc2ccccc2)[C@@H](O)[C@H]1O (stereo partly drawn),LD50,[1],> 1000 mg/kg
same,Duration,Canis familiaris [2],120 min
same,Duration,Canis familiaris [3],7 min
same,Duration,Canis familiaris [4],0 min
same,LD50,[5],> 1000 mg/kg
same,PO2,Canis familiaris [6],127%
same,BP,Canis familiaris [7],0%
C=CCNC(=O)[C@H]1OC(n2cnc3c(N)ncnc32)[C@H](O)[C@@H]1O (stereo partly drawn),LD50,[1],> 1000 mg/kg
same,Duration,Canis familiaris [8],0 min
same,Duration,Canis familiaris [9],20 min
same,BP,Canis familiaris [17],0%
same,LD50,[5],200 mg/kg
same,PO2,Canis familiaris [10],129%
same,Duration,Canis familiaris [11],0 min
CCNC(=O)[C@H]1O[C@@H](n2cnc3c(N)ncnc32)[C@H]2OC(C)(C)OC12 (stereo partly drawn),Duration,Canis familiaris [12],16 min
same,Duration,Canis familiaris [13],30 min
same,BP,Canis familiaris [14],0%
same,PO2,Canis familiaris [15],27%
same,Duration,Canis familiaris [16],0 min
Nc1ncnc2c1ncn2[C@@H]1O[C@H](C(=O)NC2CC2)[C@@H](O)[C@H]1O,LD50,[1],5 mg/kg
same,Duration,Canis familiaris [8],150 min
same,Duration,Canis familiaris [9],150 min
same,LD50,[5],2 mg/kg
same,PO2,Canis familiaris [10],136%
same,Duration,Canis familiaris [11],150 min
COc1ccccc1N1CCN(C(=O)[C@H]2OC(n3cnc4c(N)ncnc43)[C@H](O)[C@@H]2O)CC1 (stereo partly drawn),LD50,[1],> 300 mg/kg
same,Duration,Canis familiaris [12],60 min
same,Duration,Canis familiaris [13],15 min
same,BP,Canis familiaris [14],7%
same,LD50,[5],> 300 mg/kg
same,PO2,Canis familiaris [15],107%
same,Duration,Canis familiaris [16],60 min
